Assay results: ChEMBL document CHEMBL1134694, “Discovery of macrocyclic hydroxamic acids containing biphenylmethyl derivatives at P1', a series of selective TNF-alpha converting enzyme inhibitors with potent cellular activity in the inhibition of TNF-alpha release” (J Med Chem, 2001)

Columns and labels:
[1] = molecular target: T1, Interstitial collagenase (Homo sapiens, UniProt P03956); assay: Inhibition of matrix metalloprotease-1
T1 sequence (P03956 whole entry): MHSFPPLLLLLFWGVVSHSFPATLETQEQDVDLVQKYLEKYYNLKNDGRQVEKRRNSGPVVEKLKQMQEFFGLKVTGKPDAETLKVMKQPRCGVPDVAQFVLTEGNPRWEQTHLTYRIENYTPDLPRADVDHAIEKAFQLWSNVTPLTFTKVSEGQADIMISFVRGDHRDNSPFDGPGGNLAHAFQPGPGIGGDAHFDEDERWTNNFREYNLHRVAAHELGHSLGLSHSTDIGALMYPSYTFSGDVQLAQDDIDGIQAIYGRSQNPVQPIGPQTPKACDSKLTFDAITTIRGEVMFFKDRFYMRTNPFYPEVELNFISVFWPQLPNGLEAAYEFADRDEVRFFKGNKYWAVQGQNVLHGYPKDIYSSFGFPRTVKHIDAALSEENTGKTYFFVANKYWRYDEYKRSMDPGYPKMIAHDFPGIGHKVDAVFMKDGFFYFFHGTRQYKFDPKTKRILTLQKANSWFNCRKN

[2] = species: Homo sapiens; assay: Binding affinity against human serum protein; format: functional
Procedure, shortened: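 Binding to human serum proteins, reported as the mean percentage of compound bound across three determinations.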

[3] = species: Homo sapiens; assay: Inhibition of TNF-alpha release in LPS-stimulated human whole blood assay(WBA); format: functional, organism-based
Procedure, shortened: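 Human whole blood stimulated with LPS; inhibition of TNF-alpha release measured in blood from three separate donors.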

[4] = molecular target: Disintegrin and metalloproteinase domain-containing protein 17 (Sus scrofa, UniProt O77636)
[5] = molecular target: Matrix metalloproteinase-9 (Homo sapiens, UniProt P14780); assay: Inhibition of human matrix metalloprotease-9
[6] = molecular target: 72 kDa type IV collagenase (Homo sapiens, UniProt P08253)
[7] = molecular target: Matrix metalloproteinase-15 (Homo sapiens, UniProt P51511); assay: Inhibition of matrix metalloprotease-15
[8] = molecular target: Macrophage metalloelastase (Homo sapiens, UniProt P39900); assay: Inhibition of matrix metalloprotease-12
[9] = molecular target: T2, Matrilysin (Homo sapiens, UniProt P09237); assay: Inhibition of matrix metalloprotease-7
T2 sequence (P09237 whole entry): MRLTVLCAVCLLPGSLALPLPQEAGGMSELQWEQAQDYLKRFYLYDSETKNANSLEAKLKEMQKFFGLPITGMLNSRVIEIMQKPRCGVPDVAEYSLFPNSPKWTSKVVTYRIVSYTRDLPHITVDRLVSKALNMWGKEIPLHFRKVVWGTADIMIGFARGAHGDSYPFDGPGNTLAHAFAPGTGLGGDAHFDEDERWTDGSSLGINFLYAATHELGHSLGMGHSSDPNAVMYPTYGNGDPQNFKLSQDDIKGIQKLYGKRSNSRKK

[10] = molecular target: Collagenase 3 (Homo sapiens, UniProt P45452); assay: Inhibition of matrix metalloprotease-13
[11] = molecular target: Stromelysin-2 (Homo sapiens, UniProt P09238); assay: Inhibition of matrix metalloprotease-10
[12] = molecular target: Matrix metalloproteinase-14 (Homo sapiens, UniProt P50281); assay: Inhibition of matrix metalloprotease-14
[13] = molecular target: Stromelysin-1 (Homo sapiens, UniProt P08254); assay: Inhibition of matrix metalloprotease-3
[14] = molecular target: Matrix metalloproteinase-16 (Homo sapiens, UniProt P51512); assay: Inhibition of matrix metalloprotease-16
[15] = molecular target: Neutrophil collagenase (Homo sapiens, UniProt P22894); assay: Inhibition of matrix metalloprotease-8
[16] = molecular target: T1, Interstitial collagenase; assay: Inhibition of human matrix metalloprotease-1

Sequence of 72 kDa type IV collagenase (P08253 whole entry): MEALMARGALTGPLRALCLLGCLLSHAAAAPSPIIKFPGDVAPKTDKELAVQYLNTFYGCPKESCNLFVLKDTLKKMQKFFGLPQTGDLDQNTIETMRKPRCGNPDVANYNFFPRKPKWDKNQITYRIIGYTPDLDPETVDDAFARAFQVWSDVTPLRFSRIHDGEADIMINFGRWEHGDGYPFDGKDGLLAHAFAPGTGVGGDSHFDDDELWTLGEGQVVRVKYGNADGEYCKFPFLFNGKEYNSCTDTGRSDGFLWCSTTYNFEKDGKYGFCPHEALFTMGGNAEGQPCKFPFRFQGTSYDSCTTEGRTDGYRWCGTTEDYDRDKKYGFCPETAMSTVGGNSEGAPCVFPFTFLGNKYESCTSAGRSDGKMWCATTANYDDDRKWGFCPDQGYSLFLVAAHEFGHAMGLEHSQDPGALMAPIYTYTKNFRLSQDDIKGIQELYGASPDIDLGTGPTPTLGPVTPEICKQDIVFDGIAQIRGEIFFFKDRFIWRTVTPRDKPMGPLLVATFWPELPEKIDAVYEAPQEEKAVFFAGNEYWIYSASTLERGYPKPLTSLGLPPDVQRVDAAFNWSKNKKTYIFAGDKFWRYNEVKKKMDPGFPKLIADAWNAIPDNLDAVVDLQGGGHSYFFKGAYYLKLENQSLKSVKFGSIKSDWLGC
Sequence of Stromelysin-1 (P08254 whole entry): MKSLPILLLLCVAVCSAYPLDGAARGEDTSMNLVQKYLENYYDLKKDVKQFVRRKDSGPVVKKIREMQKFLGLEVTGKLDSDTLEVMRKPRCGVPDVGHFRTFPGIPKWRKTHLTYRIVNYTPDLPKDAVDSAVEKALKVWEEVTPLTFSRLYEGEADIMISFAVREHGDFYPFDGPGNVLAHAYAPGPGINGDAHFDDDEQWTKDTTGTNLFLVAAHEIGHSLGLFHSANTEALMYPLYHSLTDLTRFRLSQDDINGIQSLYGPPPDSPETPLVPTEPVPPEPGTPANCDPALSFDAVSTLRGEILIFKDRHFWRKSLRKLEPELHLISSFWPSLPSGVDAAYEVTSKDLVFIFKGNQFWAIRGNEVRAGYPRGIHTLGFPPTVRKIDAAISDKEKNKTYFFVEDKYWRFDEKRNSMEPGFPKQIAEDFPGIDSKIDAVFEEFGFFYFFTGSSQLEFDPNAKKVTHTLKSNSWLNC
Sequence of Stromelysin-2 (P09238 whole entry): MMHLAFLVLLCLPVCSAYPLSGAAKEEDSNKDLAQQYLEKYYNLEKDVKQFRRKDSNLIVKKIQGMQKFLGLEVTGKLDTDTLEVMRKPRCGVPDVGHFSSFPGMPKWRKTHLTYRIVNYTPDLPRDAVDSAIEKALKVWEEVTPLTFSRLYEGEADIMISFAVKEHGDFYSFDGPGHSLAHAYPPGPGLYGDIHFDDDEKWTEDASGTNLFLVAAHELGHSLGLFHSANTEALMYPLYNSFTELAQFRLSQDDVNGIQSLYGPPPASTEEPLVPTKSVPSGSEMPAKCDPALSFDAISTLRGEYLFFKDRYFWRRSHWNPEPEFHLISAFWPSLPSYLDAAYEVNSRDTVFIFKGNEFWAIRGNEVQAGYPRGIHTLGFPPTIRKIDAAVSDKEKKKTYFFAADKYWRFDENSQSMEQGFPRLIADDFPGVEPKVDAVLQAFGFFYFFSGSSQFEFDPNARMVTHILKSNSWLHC
Sequence of Matrix metalloproteinase-16 (P51512 whole entry): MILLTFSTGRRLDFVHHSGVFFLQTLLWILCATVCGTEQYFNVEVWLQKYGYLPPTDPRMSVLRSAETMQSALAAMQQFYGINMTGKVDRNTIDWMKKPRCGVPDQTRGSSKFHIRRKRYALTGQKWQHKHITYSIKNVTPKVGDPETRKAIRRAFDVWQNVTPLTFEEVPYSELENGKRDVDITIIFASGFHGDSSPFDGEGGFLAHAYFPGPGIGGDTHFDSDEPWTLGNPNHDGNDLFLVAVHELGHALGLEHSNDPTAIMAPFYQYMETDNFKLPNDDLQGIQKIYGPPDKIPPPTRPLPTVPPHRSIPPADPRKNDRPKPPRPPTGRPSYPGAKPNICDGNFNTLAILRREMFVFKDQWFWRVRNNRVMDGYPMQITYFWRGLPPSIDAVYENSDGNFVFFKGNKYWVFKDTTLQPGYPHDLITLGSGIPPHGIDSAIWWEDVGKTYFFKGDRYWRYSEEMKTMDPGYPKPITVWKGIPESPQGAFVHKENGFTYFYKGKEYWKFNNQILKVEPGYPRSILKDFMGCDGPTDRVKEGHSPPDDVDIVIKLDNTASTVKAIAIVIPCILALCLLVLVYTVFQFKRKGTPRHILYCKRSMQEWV
Sequence of Neutrophil collagenase (P22894 whole entry): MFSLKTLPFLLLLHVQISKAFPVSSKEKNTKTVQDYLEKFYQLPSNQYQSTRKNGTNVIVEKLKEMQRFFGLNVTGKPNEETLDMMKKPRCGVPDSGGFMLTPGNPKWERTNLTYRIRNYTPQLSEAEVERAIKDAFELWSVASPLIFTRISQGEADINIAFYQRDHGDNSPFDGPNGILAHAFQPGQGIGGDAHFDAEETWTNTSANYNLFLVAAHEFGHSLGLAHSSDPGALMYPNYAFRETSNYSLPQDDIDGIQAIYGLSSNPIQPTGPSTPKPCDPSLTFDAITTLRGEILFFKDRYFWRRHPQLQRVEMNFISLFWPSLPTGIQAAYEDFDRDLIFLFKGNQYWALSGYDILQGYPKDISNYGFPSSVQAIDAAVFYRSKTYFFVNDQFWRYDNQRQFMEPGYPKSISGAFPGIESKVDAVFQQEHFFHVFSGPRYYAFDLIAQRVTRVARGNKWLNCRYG
Sequence of Matrix metalloproteinase-15 (P51511 whole entry): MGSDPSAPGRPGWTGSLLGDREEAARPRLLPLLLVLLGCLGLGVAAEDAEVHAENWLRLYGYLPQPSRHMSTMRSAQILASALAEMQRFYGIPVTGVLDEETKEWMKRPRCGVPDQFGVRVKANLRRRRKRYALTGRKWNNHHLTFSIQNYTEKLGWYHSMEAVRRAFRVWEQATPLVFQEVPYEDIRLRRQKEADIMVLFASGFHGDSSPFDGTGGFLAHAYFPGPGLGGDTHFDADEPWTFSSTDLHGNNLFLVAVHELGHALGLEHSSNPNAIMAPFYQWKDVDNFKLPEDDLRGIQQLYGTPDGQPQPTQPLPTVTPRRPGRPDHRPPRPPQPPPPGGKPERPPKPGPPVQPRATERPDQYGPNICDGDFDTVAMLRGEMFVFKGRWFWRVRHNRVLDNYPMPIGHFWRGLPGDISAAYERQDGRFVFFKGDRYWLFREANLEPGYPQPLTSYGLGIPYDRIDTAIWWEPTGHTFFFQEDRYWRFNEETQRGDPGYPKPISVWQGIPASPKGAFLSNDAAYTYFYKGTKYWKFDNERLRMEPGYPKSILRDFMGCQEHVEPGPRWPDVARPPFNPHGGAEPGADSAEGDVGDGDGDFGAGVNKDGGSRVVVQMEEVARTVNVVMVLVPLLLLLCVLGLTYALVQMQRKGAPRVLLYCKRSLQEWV
Sequence of Macrophage metalloelastase (P39900 whole entry): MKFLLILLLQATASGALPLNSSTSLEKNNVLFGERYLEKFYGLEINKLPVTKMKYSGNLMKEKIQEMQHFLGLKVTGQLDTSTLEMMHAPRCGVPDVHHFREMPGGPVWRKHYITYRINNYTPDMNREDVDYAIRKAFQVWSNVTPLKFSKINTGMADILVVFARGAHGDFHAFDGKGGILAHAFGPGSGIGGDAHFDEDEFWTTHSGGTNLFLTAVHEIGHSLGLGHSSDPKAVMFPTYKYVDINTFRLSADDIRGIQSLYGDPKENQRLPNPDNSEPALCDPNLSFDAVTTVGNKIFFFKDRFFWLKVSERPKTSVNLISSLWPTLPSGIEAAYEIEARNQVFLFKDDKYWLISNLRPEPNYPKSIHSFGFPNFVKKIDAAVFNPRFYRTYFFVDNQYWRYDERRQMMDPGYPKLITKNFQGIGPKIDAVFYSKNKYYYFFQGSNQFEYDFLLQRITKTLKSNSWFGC
Sequence of Disintegrin and metalloproteinase domain-containing protein 17 (O77636 whole entry, the tested form may be a part): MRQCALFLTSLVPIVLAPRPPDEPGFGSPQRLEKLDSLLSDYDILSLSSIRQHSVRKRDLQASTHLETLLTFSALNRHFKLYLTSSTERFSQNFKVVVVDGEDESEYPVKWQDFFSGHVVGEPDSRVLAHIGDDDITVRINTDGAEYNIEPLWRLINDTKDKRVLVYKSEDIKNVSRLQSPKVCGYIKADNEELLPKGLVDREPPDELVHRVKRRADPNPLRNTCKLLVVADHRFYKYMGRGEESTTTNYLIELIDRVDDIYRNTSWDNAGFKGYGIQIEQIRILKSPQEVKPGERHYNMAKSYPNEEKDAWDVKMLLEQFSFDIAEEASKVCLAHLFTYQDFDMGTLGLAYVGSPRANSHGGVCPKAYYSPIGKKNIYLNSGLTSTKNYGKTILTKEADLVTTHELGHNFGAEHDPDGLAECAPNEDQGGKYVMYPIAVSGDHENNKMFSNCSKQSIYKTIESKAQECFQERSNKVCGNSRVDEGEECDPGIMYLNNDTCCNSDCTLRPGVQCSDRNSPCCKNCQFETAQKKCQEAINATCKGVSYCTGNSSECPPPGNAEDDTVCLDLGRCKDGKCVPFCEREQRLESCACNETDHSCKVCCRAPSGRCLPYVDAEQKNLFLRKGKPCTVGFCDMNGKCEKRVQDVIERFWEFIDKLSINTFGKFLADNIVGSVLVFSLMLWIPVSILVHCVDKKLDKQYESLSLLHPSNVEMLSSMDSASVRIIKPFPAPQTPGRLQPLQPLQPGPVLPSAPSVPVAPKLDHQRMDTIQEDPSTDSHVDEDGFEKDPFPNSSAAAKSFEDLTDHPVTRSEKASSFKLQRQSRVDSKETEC

Row | Structure (SMILES) | Ki [1] | Bound [2] | IC50 [3] | Ki [4] | Ki [5] | Ki [6] | Ki [7] | Ki [8] | Ki [9] | Ki [10] | Ki [11] | Ki [12] | Ki [13] | Ki [14] | Ki [15] | Ki [16]
1 | CS(=O)(=O)c1ccccc1-c1ccc(C[C@H]2C(=O)N[C@H](C(=O)NCC(=O)N3CCOCC3)CCCCNC(=O)OCCC[C@@H]2C(=O)NO)cc1 | > 2000 nM | 5% | 410 nM | 6.5 nM | > 2000 nM | > 2000 nM |  |  |  |  |  |  |  |  |  | 
2 | O=C1NCCCC[C@@H](C(=O)NCC(=O)N2CCNCC2)NC(=O)[C@H](Cc2ccc(-c3cccc(C(F)(F)F)c3)cc2)[C@@H](C(=O)NO)CCCO1 | > 2000 nM | 29% | 120 nM | 3.7 nM | 91 nM | 11 nM |  |  |  |  |  |  |  |  |  | 
3 | O=C1NCCCC[C@@H](C(=O)NCC(=O)N2CCNCC2)NC(=O)[C@H](Cc2ccc(-c3ccccc3C(F)(F)F)cc2)[C@@H](C(=O)NO)CCCO1 | > 2000 nM | 36% | 60 nM | 1.7 nM | 1790 nM | 700 nM | > 2000 nM | 390 nM | 177 nM | 50 nM | > 2000 nM | > 2000 nM | 582 nM | > 2000 nM | 672 nM | 
4 | O=C1NCCCC[C@@H](C(=O)NCC(=O)N2CCOCC2)NC(=O)[C@H](Cc2ccc(-c3cc(Cl)cc(Cl)c3)cc2)[C@@H](C(=O)NO)CCCO1 | > 2000 nM | 83% | 227 nM | 2.8 nM | 183 nM | 50 nM |  |  |  |  |  |  |  |  |  | 
5 | CNC(=O)CNC(=O)[C@@H]1CCCCNC(=O)OCCC[C@H](C(=O)NO)[C@@H](Cc2ccc(-c3ccccc3C(F)(F)F)cc2)C(=O)N1 | > 2000 nM | 33% | 380 nM | 3.8 nM | 1170 nM | 450 nM |  |  |  |  |  |  |  |  |  | 
6 | CC(C)C[C@H]1C(=O)N[C@H](C(=O)NCC(=O)N2CCOCC2)CCCCNC(=O)OCCC[C@@H]1C(=O)NO |  | 1% |  |  |  |  |  |  |  |  |  |  |  |  |  | 
7 | O=C1NCCCC[C@@H](C(=O)NCC(=O)N2CCOCC2)NC(=O)[C@H](Cc2ccc(-c3c(F)cccc3F)cc2)[C@@H](C(=O)NO)CCCO1 |  | 25% | 3700 nM | 6.3 nM | 21 nM | 0.64 nM |  |  |  |  |  |  |  |  |  | > 2000 nM
8 | O=C1NCCCC[C@@H](C(=O)NCC(=O)N2CCOCC2)NC(=O)[C@H](Cc2ccc(-c3ccccc3C(F)(F)F)cc2)[C@@H](C(=O)NO)CCCO1 | > 2000 nM | 55% | 70 nM | 2.8 nM | > 2000 nM | > 2000 nM | > 2000 nM | > 2000 nM | 834 nM | 653 nM | > 2000 nM | > 2000 nM | > 2000 nM | > 2000 nM | 126 nM | 
9 | NC(=O)CNC(=O)[C@@H]1CCCCNC(=O)OCCC[C@H](C(=O)NO)[C@@H](Cc2ccc(-c3ccccc3C(F)(F)F)cc2)C(=O)N1 | > 2000 nM |  | 180 nM | 1.5 nM | > 2000 nM | 1870 nM | > 2000 nM | > 2000 nM | 1340 nM | 442 nM | > 2000 nM | > 2000 nM | > 2000 nM | > 2000 nM | 428 nM | 
10 | O=C1NCCCC[C@@H](C(=O)NCC(=O)N2CCNCC2)NC(=O)[C@H](Cc2ccc(-c3cc(C(F)(F)F)cc(C(F)(F)F)c3)cc2)[C@@H](C(=O)NO)CCCO1 | > 2000 nM | 71% | 180 nM | 4.6 nM | > 2000 nM | > 2000 nM | > 2000 nM | 35 nM | > 2000 nM | > 2000 nM | > 2000 nM | > 2000 nM | > 2000 nM | > 2000 nM | 272 nM | 
